Experimental data reported in ChEMBL document CHEMBL4261639, “Cell-Active Small Molecule Inhibitors of the DNA-Damage Repair Enzyme Poly(ADP-ribose) Glycohydrolase (PARG): Discovery and Optimization of Orally Bioavailable Quinazolinedione Sulfonamides” (J Med Chem, 2018).
≈ marks a conversion by molar mass, not a printed value.

Key:
[1] = Clearance in mouse liver microsomes
[2] = target: Cytochrome P450 2C9 (Homo sapiens, UniProt P11712); assay: Inhibition of CYP2C9 (unknown origin); assay type: ADME
[3] = Clearance in CD1 mouse at 1 mg/kg, iv administered as single dose by LC-MS/MS analysis; assay type: ADME, organism-based; conditions: in vivo
In short: (§1)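 Male CD-1 mice (n = 2) received a single intravenous dose at a nominal 1 mg/kg.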

[4] = target: T1, CYP1A (Homo sapiens, UniProt P04798+P05177); assay: Inhibition of CYP1A (unknown origin); assay type: ADME, protein assay
T1 sequence (P04798 whole entry): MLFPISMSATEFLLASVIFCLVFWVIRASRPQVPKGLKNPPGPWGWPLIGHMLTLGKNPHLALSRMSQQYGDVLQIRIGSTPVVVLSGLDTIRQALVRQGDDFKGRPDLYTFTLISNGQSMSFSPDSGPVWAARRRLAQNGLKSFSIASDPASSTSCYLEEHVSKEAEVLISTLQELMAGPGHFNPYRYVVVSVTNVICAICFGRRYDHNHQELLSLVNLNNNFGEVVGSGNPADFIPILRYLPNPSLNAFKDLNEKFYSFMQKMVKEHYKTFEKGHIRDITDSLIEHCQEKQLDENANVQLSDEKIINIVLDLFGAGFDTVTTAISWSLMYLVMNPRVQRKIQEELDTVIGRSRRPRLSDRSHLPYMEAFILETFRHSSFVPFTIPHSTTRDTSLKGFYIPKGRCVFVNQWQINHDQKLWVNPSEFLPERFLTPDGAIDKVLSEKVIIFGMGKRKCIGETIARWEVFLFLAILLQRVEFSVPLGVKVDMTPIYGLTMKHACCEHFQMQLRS
T1 sequence (P05177 whole entry): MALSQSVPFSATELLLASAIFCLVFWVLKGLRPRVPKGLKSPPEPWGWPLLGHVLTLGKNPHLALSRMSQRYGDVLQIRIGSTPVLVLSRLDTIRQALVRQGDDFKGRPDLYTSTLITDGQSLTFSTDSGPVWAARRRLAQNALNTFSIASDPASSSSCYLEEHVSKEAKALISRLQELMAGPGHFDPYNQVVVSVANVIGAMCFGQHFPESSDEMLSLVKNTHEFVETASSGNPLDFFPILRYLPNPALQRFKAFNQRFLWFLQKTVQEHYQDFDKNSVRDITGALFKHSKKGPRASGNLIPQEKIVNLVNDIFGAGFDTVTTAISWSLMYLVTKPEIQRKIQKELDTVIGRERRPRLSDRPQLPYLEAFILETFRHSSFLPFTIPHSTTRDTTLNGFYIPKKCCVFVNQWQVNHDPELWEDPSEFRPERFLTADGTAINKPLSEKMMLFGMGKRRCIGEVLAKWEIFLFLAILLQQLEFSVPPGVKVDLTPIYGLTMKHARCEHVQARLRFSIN

[5] = AUC in CD1 mouse at 1 mg/kg, iv administered as single dose by LC-MS/MS analysis; assay type: ADME, organism-based; conditions: in vivo; in short: as §1
[6] = Oral bioavailability in CD1 mouse at 5 mg/kg administered as single dose by LC-MS/MS analysis; assay type: ADME, organism-based; conditions: in vivo
In short: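 Male CD-1 mice (n = 2) were dosed orally at a nominal 5 mg/kg, with a separate intravenous group (n = 2) at a nominal 1 mg/kg for comparison.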

[7] = Solubility of the compound; assay type: physicochemical
[8] = Clearance in mouse hepatocytes assessed per million cells
[9] = Half life in CD1 mouse at 1 mg/kg, iv administered as single dose by LC-MS/MS analysis; assay type: ADME, organism-based; conditions: in vivo; in short: as §1
[10] = Volume of distribution in CD1 mouse at 1 mg/kg, iv administered as single dose by LC-MS/MS analysis; assay type: ADME, organism-based; conditions: in vivo; in short: as §1
[11] = target: T2, Poly(ADP-ribose) glycohydrolase (Homo sapiens, UniProt Q86W56); assay: Inhibition of PARG in human HeLa cells assessed as induction of MMS-induced PAR chains preincubated for 1 hr followed by MMS addition and measured after 1 hr by Alexofluor 488-conjugated secondary antibody and Hoechst 33342 staining based assay; assay type: cell-based
In short: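 Acute (1 h) cell-based proof-of-mechanism assay measuring persistence of PAR chains, i.e. blockade of PARG-mediated PAR degradation, across a dose range. EC50 values are means of at least 4 independent measurements, with standard deviations.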

[12] = target: Cytochrome P450 2D6 (Homo sapiens, UniProt P10635); assay: Inhibition of CYP2D6 (unknown origin); assay type: ADME
[13] = target: Cytochrome P450 3A4 (Homo sapiens, UniProt P08684); assay: Inhibition of CYP3A4 (unknown origin); assay type: ADME
[14] = target: Cytochrome P450 2C19 (Homo sapiens, UniProt P33261); assay: Inhibition of CYP2C19 (unknown origin); assay type: ADME
[15] = Apparent permeability across apical to basolateral side in human Caco2 cells; assay type: ADME, cell-based; conditions: Caco-2
[16] = tested on: PARG (human, full length); assay: Selectivity ratio of cytotoxicity for human HeLa cells to EC50 for human full length PARG; assay type: toxicity, cell-based
[17] = Clearance in human liver microsomes
[18] = target: T2, Poly(ADP-ribose) glycohydrolase; assay: Inhibition of human full length PARG using Bt-NAD ribosylated PARP1 substrate after 10 mins by TR-FRET assay
[19] = Efflux ratio of apparent permeability in human Caco2 cells; conditions: Caco-2
[20] = tested on: HeLa; assay: Cytotoxicity against human HeLa cells after 72 hrs by Hoechst 33342 staining based assay; assay type: cell-based
[21] = Solubility of the compound by turbidimetric method; assay type: physicochemical
[22] = target: T3, ADP-ribosylhydrolase ARH3 (Homo sapiens, UniProt Q9NX46); assay: Inhibition of human full length C-terminus His-tagged ARH3 expressed in Escherichia coli using Bt-NAD ribosylated PARP1 substrate after 30 mins by TR-FRET assay
T3 sequence (Q9NX46 whole entry): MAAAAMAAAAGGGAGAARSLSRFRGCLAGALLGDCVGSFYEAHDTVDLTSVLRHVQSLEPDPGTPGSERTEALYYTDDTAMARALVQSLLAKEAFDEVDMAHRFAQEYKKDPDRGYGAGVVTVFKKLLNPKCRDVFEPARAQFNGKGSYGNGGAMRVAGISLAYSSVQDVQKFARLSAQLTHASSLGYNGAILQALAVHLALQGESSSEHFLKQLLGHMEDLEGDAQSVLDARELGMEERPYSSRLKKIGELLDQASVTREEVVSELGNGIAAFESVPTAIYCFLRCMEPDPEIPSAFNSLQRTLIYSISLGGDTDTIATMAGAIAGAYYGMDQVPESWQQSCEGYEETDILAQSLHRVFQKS

[23] = target: Poly [ADP-ribose] polymerase 1 (Homo sapiens, UniProt P09874); assay: Inhibition of human PARP1 expressed in Escherichia coli using activated DNA as substrate after 60 mins by peroxy glow reagent A/B based assay
[24] = Partition coefficient, log D of compound at pH 7.4; assay type: physicochemical; conditions: octanol/water

Chain of Poly [ADP-ribose] polymerase 1 (P09874 whole entry): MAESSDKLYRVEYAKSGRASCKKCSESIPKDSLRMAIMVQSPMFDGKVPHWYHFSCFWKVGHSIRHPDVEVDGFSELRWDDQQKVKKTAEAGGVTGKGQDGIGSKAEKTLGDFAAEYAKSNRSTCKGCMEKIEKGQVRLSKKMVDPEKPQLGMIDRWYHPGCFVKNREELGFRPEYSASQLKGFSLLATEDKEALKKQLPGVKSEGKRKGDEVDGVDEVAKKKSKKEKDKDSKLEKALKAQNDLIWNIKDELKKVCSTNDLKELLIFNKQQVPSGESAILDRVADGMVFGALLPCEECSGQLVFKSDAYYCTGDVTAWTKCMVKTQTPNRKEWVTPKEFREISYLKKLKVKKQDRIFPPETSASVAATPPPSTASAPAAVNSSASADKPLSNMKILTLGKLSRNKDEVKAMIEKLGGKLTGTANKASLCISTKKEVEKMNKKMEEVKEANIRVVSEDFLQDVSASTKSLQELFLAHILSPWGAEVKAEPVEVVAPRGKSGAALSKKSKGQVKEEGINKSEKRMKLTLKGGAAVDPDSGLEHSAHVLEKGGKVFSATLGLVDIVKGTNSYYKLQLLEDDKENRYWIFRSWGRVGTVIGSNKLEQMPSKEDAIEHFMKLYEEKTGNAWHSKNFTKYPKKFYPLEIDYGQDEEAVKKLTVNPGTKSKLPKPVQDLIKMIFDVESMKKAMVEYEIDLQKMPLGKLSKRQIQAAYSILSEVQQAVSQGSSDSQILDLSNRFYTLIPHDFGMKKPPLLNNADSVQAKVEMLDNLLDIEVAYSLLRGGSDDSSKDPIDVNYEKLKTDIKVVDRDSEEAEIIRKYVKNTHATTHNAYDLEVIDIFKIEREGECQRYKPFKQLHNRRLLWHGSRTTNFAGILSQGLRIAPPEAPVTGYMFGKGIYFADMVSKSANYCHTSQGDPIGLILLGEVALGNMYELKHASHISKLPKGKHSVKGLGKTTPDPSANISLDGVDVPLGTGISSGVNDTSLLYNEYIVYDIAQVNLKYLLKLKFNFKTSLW
T2 sequence (Q86W56 whole entry): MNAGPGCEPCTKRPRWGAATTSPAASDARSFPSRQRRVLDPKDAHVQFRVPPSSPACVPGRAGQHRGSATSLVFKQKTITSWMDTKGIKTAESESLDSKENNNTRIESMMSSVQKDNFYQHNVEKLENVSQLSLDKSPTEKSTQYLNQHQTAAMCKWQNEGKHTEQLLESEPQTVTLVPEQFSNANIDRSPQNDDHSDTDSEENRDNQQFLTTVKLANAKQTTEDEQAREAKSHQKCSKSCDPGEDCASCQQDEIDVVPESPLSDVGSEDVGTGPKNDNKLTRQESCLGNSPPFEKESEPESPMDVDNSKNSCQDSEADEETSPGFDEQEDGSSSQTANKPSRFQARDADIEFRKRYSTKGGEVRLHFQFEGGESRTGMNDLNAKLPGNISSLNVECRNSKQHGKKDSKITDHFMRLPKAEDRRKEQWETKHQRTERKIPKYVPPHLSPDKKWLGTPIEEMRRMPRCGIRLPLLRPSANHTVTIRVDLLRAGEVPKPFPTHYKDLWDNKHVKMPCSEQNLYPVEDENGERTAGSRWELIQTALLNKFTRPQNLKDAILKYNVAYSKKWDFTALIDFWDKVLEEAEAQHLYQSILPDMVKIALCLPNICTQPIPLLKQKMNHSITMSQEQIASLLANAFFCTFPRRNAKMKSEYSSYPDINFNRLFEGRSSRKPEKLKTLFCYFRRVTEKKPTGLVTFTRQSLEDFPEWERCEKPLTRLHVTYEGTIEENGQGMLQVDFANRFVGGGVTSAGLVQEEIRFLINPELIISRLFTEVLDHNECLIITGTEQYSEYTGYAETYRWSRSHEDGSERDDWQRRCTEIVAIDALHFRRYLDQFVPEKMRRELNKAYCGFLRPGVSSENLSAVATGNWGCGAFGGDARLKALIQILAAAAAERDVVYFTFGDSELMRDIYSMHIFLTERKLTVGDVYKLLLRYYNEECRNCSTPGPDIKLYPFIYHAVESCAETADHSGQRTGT
Chain of Cytochrome P450 2D6 (P10635 whole entry): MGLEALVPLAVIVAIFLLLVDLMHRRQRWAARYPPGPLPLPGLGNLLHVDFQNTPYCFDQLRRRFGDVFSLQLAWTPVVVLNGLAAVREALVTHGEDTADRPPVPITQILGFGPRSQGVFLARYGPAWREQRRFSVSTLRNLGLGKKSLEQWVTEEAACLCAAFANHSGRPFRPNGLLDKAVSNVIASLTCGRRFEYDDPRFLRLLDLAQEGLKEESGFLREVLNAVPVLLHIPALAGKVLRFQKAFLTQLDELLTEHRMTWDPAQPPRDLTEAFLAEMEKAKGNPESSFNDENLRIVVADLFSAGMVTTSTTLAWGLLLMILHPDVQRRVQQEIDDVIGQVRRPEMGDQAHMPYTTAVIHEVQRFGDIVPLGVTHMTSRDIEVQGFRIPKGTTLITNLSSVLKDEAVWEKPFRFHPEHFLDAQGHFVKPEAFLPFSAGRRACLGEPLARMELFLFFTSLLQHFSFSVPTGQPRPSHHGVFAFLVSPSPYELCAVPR
Chain of Cytochrome P450 3A4 (P08684 whole entry): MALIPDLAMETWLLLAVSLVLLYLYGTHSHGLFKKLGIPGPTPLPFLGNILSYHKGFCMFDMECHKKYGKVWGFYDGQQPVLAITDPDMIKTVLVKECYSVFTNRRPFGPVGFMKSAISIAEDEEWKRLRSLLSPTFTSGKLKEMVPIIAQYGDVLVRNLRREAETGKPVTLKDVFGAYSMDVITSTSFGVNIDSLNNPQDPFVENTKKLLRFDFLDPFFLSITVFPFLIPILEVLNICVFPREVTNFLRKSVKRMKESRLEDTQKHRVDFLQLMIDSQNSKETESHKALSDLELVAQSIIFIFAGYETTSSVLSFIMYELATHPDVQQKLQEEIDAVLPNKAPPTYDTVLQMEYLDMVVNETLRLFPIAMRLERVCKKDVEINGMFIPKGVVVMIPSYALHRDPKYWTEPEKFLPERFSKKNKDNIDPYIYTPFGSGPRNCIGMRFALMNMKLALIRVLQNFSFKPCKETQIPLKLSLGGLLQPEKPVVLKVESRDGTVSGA
Chain of Cytochrome P450 2C9 (P11712 whole entry): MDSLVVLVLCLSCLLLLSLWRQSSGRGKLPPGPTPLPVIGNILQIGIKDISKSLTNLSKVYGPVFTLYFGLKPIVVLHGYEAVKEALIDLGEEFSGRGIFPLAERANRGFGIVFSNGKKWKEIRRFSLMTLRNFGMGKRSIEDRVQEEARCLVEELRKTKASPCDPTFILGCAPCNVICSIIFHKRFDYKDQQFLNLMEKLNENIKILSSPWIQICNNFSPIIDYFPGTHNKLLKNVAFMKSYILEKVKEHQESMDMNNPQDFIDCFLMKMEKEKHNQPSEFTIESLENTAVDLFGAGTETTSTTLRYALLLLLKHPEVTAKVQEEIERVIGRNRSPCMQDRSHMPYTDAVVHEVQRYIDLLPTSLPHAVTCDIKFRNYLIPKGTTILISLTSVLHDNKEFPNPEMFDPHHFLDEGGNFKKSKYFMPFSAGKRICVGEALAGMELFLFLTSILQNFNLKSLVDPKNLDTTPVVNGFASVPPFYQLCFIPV
Chain of Cytochrome P450 2C19 (P33261 whole entry): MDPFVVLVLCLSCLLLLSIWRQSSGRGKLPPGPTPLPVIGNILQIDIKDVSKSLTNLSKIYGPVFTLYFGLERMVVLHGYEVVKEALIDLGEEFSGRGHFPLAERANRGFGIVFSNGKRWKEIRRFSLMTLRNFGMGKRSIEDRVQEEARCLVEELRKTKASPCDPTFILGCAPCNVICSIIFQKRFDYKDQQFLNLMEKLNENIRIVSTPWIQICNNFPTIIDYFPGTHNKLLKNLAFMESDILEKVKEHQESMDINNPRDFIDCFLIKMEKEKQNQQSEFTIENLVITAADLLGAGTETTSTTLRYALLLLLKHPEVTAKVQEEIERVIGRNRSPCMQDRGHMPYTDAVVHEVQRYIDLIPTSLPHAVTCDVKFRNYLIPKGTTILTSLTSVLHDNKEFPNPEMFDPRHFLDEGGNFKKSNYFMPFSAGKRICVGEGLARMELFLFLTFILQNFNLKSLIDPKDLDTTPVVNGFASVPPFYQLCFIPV

SMILES	microsomal CLint [1]	EC50 [11]	microsomal CLint [17]	EC50 [18]	further results
Cn1cc(Cn2c(=O)c3cc(S(=O)(=O)NC4(C)CC4)ccc3n(CC3COC3)c2=O)cn1	16 µL/min/mg	250 nM	9.2 µL/min/mg	69 nM	IC50 [2]: > 10000 nM; clearance [3]: 66.7 mL/min/kg; IC50 [4]: > 10000 nM; AUC [5]: 250 ng·h/mL; bioavailability [6]: 41%; solubility [7]: > 100 µM; hepatocyte CLint [8]: 24 µL/min/1e6 cells; half-life [9]: 22 min; Vd [10]: 1.4 L/kg; IC50 [12]: > 10000 nM; IC50 [13]: > 10000 nM; IC50 [14]: > 10000 nM; Papp A→B [15]: 1 ×10⁻⁶ cm/s; selectivity ratio [16]: > 100; efflux ratio [19]: 34
CC(C)(C)NS(=O)(=O)c1ccc2c(c1)C(=O)c1ccccc1C2=O		30000 nM		81000 nM	Activity [20]: 16 µM; solubility kinetic [21]: 20 µM (≈ 6.87 µg/mL)
Cc1ncc(Cn2c(=O)c3cc(S(=O)(=O)NC4(C)CC4)ccc3n(CC3CC3)c2=O)s1		28 nM	160 µL/min/mg	19 nM	EC50 [22]: > 100000 nM; EC50 [23]: > 150000 nM
CCn1c(=O)n(Cc2nnc(C)s2)c(=O)c2cc(S(=O)(=O)NC3(C)CC3)ccc21	30 µL/min/mg	120 nM	17 µL/min/mg	240 nM	
Cn1c(=O)c2cc(S(=O)(=O)NC3(C)CC3)ccc2n(C)c1=O		1800 nM		3900 nM	Activity [20]: > 30 µM; logD [24]: 1.73; solubility kinetic [21]: > 100 µM
Cn1c(=O)c2cc(S(=O)(=O)NC3(C)CC3)ccc2n(CC2CC2)c1=O		620 nM		440 nM	EC50 [22]: > 100000 nM; EC50 [23]: > 150000 nM; selectivity ratio [16]: > 100
Cc1cc(Cn2c(=O)c3cc(S(=O)(=O)NC4(C)CC4)ccc3n(CC3COC3)c2=O)on1	22 µL/min/mg	280 nM	19 µL/min/mg	340 nM	IC50 [2]: > 25000 nM; clearance [3]: 167 mL/min/kg; IC50 [4]: > 25000 nM; AUC [5]: 90 ng·h/mL; bioavailability [6]: 25%; solubility [7]: > 100 µM; hepatocyte CLint [8]: 25 µL/min/1e6 cells; half-life [9]: 12 min; Vd [10]: 2.5 L/kg; IC50 [12]: > 25000 nM; IC50 [13]: > 25000 nM; IC50 [14]: > 25000 nM; Papp A→B [15]: 1.9 ×10⁻⁶ cm/s; selectivity ratio [16]: > 100; efflux ratio [19]: 21
Cc1cc(Cn2c(=O)c3cc(S(=O)(=O)NC4(C)CC4)ccc3n(CC3CC3)c2=O)on1		49 nM	80 µL/min/mg	55 nM	
Cc1nc(C)c(Cn2c(=O)n(Cc3cnn(C)c3)c(=O)c3cc(S(=O)(=O)NC4(C)CC4)ccc32)s1		20 nM	97 µL/min/mg	6 nM	

Now from value to compound, other results behind:

microsomal CLint [1]	EC50 [11]	microsomal CLint [17]	EC50 [18]	SMILES	further results
	37 nM	79 µL/min/mg	26 nM	Cc1cc(Cn2c(=O)n(Cc3cnc(C)s3)c(=O)c3cc(S(=O)(=O)NC4(C)CC4)ccc32)n(C)n1	selectivity ratio [16]: > 100
35 µL/min/mg	270 nM	15 µL/min/mg	64 nM	Cc1cc(Cn2c(=O)n(Cc3nnc(C)s3)c(=O)c3cc(S(=O)(=O)NC4(C)CC4)ccc32)n(C)n1	
	88 nM	34 µL/min/mg	23 nM	Cc1cc(Cn2c(=O)n(Cc3cnn(C)c3)c(=O)c3cc(S(=O)(=O)NC4(C)CC4)ccc32)n(C)n1	EC50 [22]: > 100000 nM; EC50 [23]: > 150000 nM; selectivity ratio [16]: > 100
	130 nM	42 µL/min/mg	52 nM	C#CCn1c(=O)n(Cc2cnn(C)c2)c(=O)c2cc(S(=O)(=O)NC3(C)CC3)ccc21	
63 µL/min/mg	270 nM	10 µL/min/mg	250 nM	C#CCn1c(=O)n(CC#N)c(=O)c2cc(S(=O)(=O)NC3(C)CC3)ccc21	
	76 nM	72 µL/min/mg	100 nM	C#CCn1c(=O)n(Cc2cc(C)no2)c(=O)c2cc(S(=O)(=O)NC3(C)CC3)ccc21	
	560 nM	20 µL/min/mg	280 nM	Cc1cc(Cn2c(=O)n(CC#N)c(=O)c3cc(S(=O)(=O)NC4(C)CC4)ccc32)n(C)n1	
36 µL/min/mg	1100 nM	17 µL/min/mg	270 nM	CC1(NS(=O)(=O)c2ccc3c(c2)c(=O)n(CC#N)c(=O)n3CC2CC2)CC1	
	120 nM	37 µL/min/mg	38 nM	Cc1cc(Cn2c(=O)c3cc(S(=O)(=O)NC4(C)CC4)ccc3n(Cc3cc(C)nn3C)c2=O)on1	
